Source: ChEMBL document CHEMBL1149323, “Synthesis and evaluation of dihydropyrroloquinolines that selectively antagonize P-glycoprotein” (J Med Chem, 2004)
“And” between values parts separate entries of the source, which are not always exact repeats. Identical values can stand only once.

Columns and labels:
[1] = Ratio of the Pgp to that of MRP1 was determined; format: functional
MCF7 = test: Toxicity was determined against of MCF-7 cells at a dose of 10 ug/mL; format: cell-based; conditions: human
How it was run: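 Drug-sensitive MCF-7 cells exposed to 10 μg/mL compound for 48 h, in triplicate, with 1% ethanol solvent controls. Percentage of cells killed = percentage decrease in sulforhodamine B binding (570 nm) relative to control cultures.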

[2] = target: Multidrug resistance-associated protein 1 (Homo sapiens, UniProt P33527); test: MRP1 antagonism was determined percentage of MCF-7/VP cells surviving in the absence of vincristine/percentage of MCF-7/VP cells surviving in the presence of vincristine; format: functional
Multidrug resistance-associated protein 1, sequence (P33527 whole entry): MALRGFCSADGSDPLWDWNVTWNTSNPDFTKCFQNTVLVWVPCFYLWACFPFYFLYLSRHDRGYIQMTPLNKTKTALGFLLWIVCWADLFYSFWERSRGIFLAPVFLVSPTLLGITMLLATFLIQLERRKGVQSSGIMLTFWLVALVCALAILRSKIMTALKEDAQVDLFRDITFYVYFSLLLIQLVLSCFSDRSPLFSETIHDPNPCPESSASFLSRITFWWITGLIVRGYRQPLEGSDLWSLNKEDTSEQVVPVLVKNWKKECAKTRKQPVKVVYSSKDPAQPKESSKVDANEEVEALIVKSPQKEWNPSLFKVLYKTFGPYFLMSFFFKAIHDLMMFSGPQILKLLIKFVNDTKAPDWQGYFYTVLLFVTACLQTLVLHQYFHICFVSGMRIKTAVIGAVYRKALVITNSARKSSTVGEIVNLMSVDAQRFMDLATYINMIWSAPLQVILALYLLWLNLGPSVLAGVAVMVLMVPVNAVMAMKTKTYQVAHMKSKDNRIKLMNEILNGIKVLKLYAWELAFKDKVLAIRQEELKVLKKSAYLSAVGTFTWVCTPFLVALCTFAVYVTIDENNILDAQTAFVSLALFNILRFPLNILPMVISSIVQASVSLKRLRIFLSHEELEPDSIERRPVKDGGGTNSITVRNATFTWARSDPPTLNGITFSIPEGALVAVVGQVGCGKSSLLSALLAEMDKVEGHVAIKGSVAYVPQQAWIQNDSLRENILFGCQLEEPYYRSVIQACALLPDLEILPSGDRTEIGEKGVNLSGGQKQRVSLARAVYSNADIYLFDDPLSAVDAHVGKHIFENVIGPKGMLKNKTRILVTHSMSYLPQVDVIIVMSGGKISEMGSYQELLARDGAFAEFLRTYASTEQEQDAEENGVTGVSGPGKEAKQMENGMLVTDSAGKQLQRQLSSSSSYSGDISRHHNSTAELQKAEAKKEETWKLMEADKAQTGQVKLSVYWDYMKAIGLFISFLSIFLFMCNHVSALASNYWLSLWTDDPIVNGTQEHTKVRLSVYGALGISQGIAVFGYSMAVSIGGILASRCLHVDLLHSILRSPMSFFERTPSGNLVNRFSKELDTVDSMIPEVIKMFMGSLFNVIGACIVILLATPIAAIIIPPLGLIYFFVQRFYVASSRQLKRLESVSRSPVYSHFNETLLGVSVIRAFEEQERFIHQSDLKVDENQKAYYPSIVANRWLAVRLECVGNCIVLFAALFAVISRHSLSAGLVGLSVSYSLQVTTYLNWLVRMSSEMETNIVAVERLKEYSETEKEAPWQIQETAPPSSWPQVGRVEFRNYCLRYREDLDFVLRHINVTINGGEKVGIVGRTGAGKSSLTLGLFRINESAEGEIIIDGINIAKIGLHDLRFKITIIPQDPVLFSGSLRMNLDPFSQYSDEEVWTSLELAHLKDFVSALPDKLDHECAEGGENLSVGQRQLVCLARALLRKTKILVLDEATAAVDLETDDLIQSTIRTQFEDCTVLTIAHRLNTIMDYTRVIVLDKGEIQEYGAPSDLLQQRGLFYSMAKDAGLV
How it was run: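 MCF-7/VP cells in RPMI 1640 with 10% FBS. Modulator at 10 μg/mL tested with or without 1 nM vincristine for 48 h, in triplicate. Sulforhodamine B read-out at 570 nm. Score = % survival without vincristine / % survival with vincristine; a score above 1.0 indicates chemosensitization.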

[3] = target: T1, ATP-dependent translocase ABCB1 (Homo sapiens, UniProt P08183); test: Pgp antagonism was determined percentage of NCI/ADR cells surviving in the absence of vinblastine/percentage of NCI/ADR cells surviving in the presence of vinblastine; format: functional, cell-based
T1 sequence (P08183 whole entry): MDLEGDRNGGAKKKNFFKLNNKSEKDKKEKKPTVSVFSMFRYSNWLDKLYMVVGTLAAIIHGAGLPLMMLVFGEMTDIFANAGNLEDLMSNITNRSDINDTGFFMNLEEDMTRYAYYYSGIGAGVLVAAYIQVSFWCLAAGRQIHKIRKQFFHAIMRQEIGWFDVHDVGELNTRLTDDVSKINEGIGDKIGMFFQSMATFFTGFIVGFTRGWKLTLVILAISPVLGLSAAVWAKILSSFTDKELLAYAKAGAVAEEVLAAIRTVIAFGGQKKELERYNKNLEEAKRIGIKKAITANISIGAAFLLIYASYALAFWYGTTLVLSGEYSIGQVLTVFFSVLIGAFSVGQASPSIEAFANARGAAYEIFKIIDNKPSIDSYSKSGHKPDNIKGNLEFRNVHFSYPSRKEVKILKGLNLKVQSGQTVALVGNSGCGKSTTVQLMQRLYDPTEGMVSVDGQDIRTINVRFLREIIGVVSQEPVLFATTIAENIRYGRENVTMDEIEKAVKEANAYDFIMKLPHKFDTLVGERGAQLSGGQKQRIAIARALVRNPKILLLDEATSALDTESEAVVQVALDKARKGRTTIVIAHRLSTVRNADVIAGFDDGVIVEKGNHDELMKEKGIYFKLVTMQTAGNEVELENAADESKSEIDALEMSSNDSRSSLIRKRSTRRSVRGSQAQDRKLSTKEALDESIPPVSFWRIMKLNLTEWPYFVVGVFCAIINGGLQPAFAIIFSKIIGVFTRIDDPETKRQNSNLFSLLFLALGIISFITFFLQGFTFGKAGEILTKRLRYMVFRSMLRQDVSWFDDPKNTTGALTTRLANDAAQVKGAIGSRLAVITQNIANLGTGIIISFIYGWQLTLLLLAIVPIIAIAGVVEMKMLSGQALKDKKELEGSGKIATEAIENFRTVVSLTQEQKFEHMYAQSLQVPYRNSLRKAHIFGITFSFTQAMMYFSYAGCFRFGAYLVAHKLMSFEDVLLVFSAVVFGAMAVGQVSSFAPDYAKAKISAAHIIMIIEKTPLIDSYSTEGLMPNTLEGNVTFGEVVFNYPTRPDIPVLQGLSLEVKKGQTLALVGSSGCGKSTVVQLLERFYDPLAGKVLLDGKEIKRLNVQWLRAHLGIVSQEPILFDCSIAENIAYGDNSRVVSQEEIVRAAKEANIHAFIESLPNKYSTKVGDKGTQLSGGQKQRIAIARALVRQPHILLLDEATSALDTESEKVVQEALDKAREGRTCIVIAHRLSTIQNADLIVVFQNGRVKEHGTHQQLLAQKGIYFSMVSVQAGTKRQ
How it was run: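 Modulator at 10 μg/mL tested with or without 50 nM vinblastine for 48 h, in triplicate. Survival read by sulforhodamine B at 570 nm against ethanol (1%) controls. Score = % survival without vinblastine / % survival with vinblastine.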

[4] = target: T1, ATP-dependent translocase ABCB1; test: Compound was evaluated for broad range of antagonistic activity against P-glycoprotein (Pgp) value expressed as IC20; format: functional
[5] = Compound was evaluated for broad range of antagonistic activity against multi drug resistance-related protein (MRP) value expressed as IC20; format: functional; parameters: unit not given here
MCF-7 (Homo sapiens) = test: Toxicity against MCF-7 cells
Mus musculus [6] = test: In vivo tumor growth inhibition in mice when administered […] at a day 9; format: functional
How it was run: (§1)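 Balb/c female mice, 6–8 weeks old, with 10^6 JC murine mammary adenocarcinoma cells injected subcutaneously in the right hind quarter. Treatment began once tumors were palpable (day 1), five mice per group. Dosing on days 1, 5 and 9: 100 mg/kg i.p. PGP-4008·HCl with or without 5 mg/kg doxorubicin. Caliper volumes calculated as (L×W²)/2 through day 15; unpaired t-test with Welch correction.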

Mus musculus [7] = test: In vivo tumor growth inhibition in mice when administered subcutaneously at a day 5; format: functional; conditions: in the assay text read “intraperitoneally” for “subcutaneously”; how it was run: as §1
Mus musculus [8] = test: In vivo tumor growth inhibition in mice when […] at a day 1; format: functional; how it was run: as §1
Mus musculus [9] = test: In vivo tumor growth inhibition in mice when administered […] at a day 12; format: functional; how it was run: as §1
Mus musculus [10] = test: In vivo tumor growth inhibition in mice when […] at a day 15; format: functional; how it was run: as §1

Row | SMILES | Ratio [1] | Toxicity (MCF7) | Ratio [2] | Ratio [3] | also measured
1 | Cc1ccc2nc3c(c(N)c2c1)CCN3Cc1ccccc1 | 1.3 | 81% | 1.2 | 1.5 | 
2 | CN1CCc2c1nc1ccccc1c2NC(=O)Cc1ccccc1 | 5.6 |  |  |  | 
3 | Nc1c2c(nc3cc(Br)ccc13)N(Cc1ccccc1)CC2 | 1.3 | 94% | 1.3 | 1.7 | 
4 | CN1CCc2c1nc1ccccc1c2NC(=O)CN1CCCCC1 | 3.4 | 51% | 1.2 | 4.1 | 
5 | Cc1ccc2c(N)c3c(nc2c1)N(Cc1ccccc1)CC3 | 0.9 and 0.7 | 77% and 98% | 1.7 and 1 | 1.6 and 0.7 | 
6 | Nc1c2c(nc3cc(Br)ccc13)N(C1CCCCC1)CC2 | 1 | 99% | 1 | 1 | 
7 | CC(C)(C)NCC(=O)Nc1c2c(nc3ccccc13)N(Cc1ccccc1)CC2 | 13 | 29% | 0.9 | 12 | 
8 | CN1CCc2c1nc1ccccc1c2NC(=O)CCc1cc(C(C)(C)C)c(O)c(C(C)(C)C)c1 | 1 | 99% | 1 | 1 | 
9 | CN1CCN(CC(=O)Nc2c3c(nc4ccccc24)N(Cc2ccccc2)CC3)CC1 | 6.8 | 21% | 1.1 | 7.5 | 
10 | Nc1c2c(nc3ccccc13)N(C1CCCCC1)CC2 | 1.3 | 97% | 0.6 | 0.8 | 
11 | CCOC(=O)CNc1c2c(nc3ccccc13)N(Cc1ccccc1)CC2 |  |  |  |  | Activity [4]: 0.9; Activity [5]: 0.9; Toxicity (MCF-7 (Homo sapiens)): 33 µM
12 | CCN(CC)CC(=O)Nc1c2c(nc3ccccc13)N(C)CC2 | 5 | 30% | 1.2 | 6 | 
13 | CN1CCc2c1nc1ccccc1c2NC(=O)CNCCc1ccc(O)cc1 | 1.2 | 21% | 1.4 | 1.7 | 
14 | Fc1ccc(CNc2c3c(nc4ccccc24)N(Cc2ccccc2)CC3)cc1 |  |  |  |  | Activity [4]: 1.3; Activity [5]: 0.7; Toxicity (MCF-7 (Homo sapiens)): > 65 µM
15 | CCC(=O)Nc1c2c(nc3ccccc13)N(C)CC2 | 1.6 |  |  |  | 
16 | CCCCN(CCCC)CC(=O)Nc1c2c(nc3ccccc13)N(C)CC2 | 3.2 | 50% | 1.3 | 4.2 | 
17 | O=C(Nc1c2c(nc3ccccc13)N(Cc1ccccc1)CC2)c1c(F)ccc(F)c1F |  |  |  |  | Activity [4]: 3.1; Activity [5]: 1; Toxicity (MCF-7 (Homo sapiens)): > 58 µM
18 | CCCCN1CCc2c1nc1cc(Br)ccc1c2N | 1.1 | 98% | 1 | 1.1 | 
19 | CCN(CC)CC(=O)Nc1c2c(nc3ccccc13)N(Cc1ccccc1)CC2 | 15 | 14% | 1 | 15 | 

Row | SMILES | Ratio [1] | Toxicity (MCF7) | Ratio [2] | Ratio [3] | also measured
20 | O=C(Nc1c2c(nc3ccccc13)N(Cc1ccccc1)CC2)c1c(F)cccc1C(F)(F)F |  |  |  |  | Activity [4]: 2.5; Activity [5]: 0.9; Toxicity (MCF-7 (Homo sapiens)): 13 µM
21 | CN1CCc2c1nc1ccccc1c2NC(=O)C12CC3CC(CC(C3)C1)C2 | 5.2 | 29% | 0.9 | 4.7 | 
22 | O=C(Nc1c2c(nc3ccccc13)N(Cc1cccc(Cl)c1)CC2)C12CC3CC(CC(C3)C1)C2 | 1 | 33% | 1.2 | 1.2 | 
23 | CC(C)NCC(=O)Nc1c2c(nc3ccccc13)N(Cc1ccccc1)CC2 | 13 | 45% | 1 | 13 | 
24 | CC(C)NCC(=O)Nc1c2c(nc3ccccc13)N(C)CC2 | 1.3 | 39% | 1.4 | 1.8 | 
25 | Nc1c2c(nc3ccccc13)N(c1ccccc1)CC2 | 2.5 | 52% | 1.1 | 2.7 | 
26 | CN1CCc2c1nc1ccccc1c2NC(=O)CNC(C)(C)C | 2.7 | 28% | 1.2 | 3.2 | 
27 | CN1CCc2c1nc1ccccc1c2/N=C(/c1ccccc1)N1CCCCC1 | 2.4 | 58% | 1 | 2.4 | 
28 | O=C(CN1CCCCC1)Nc1c2c(nc3ccccc13)N(Cc1ccccc1)CC2 | 16 | 0% | 1.1 | 18 | Activity [4]: 9; Activity [5]: 1; Toxicity (MCF-7 (Homo sapiens)): 14 µM
29 | COc1cccc2c1C(=O)c1c(O)c3c(c(O)c1C2=O)C[C@@](O)(C(=O)CO)C[C@@H]3O[C@H]1C[C@H](N)[C@H](O)[C@H](C)O1.O=C(Cc1ccccc1)Nc1c2c(nc3ccccc13)N(Cc1ccccc1)CC2 |  |  |  |  | Tumor volume (Mus musculus [6]): 520 mm**3; Tumor volume (Mus musculus [7]): 470 mm**3; Tumor volume (Mus musculus [8]): 390 mm**3; Tumor volume (Mus musculus [9]): 560 mm**3; Tumor volume (Mus musculus [10]): 670 mm**3
30 | COc1cc(CNc2c3c(nc4ccccc24)N(Cc2ccccc2)CC3)cc(OC)c1 |  |  |  |  | Activity [4]: 1.4; Activity [5]: 0.9; Toxicity (MCF-7 (Homo sapiens)): 47 µM
31 | Nc1c2c(nc3ccccc13)N(Cc1ccccc1)CC2 | 3.1 | 47% | 1 | 3.1 | Activity [4]: 1; Activity [5]: 1; Toxicity (MCF-7 (Homo sapiens)): 6.2 µM
32 | COc1cccc2c1C(=O)c1c(O)c3c(c(O)c1C2=O)C[C@@](O)(C(=O)CO)C[C@@H]3O[C@H]1C[C@H](N)[C@H](O)[C@H](C)O1 [DOXORUBICIN] |  |  |  |  | Tumor volume (Mus musculus [6]): 860 mm**3; Tumor volume (Mus musculus [7]): 520 mm**3; Tumor volume (Mus musculus [8]): 430 mm**3; Tumor volume (Mus musculus [9]): 1210 mm**3; Tumor volume (Mus musculus [10]): 1680 mm**3
33 | O=C(Nc1c2c(nc3ccccc13)N(Cc1ccccc1)CC2)c1ccc(F)c(C(F)(F)F)c1 |  |  |  |  | Activity [4]: 4.9; Activity [5]: 0.9; Toxicity (MCF-7 (Homo sapiens)): 19 µM
34 | Fc1cccc(CNc2c3c(nc4ccccc24)N(Cc2ccccc2)CC3)c1 |  |  |  |  | Activity [4]: 1.2; Activity [5]: 0.7; Toxicity (MCF-7 (Homo sapiens)): > 65 µM
35 | CC(C)(C)c1cc(CCC(=O)Nc2c3c(nc4ccccc24)N(Cc2ccccc2)CC3)cc(C(C)(C)C)c1O | 11 | 50% | 1.2 | 13.2 | 
36 | CN1CCc2c1nc1cc(Br)ccc1c2N | 0.8 | 94% | 1.6 | 1.3 | 
37 | Cc1cc(C)c2c(N)c3c(nc2c1)N(Cc1ccccc1)CC3 | 2.6 | 49% | 1.4 | 3.6 | 
